These results are taken from PubChem BioAssay.

A short description of test [1]: inhibitors of TNFa-induced NFkB p65 translocation, primary screen, imaging, HUVEC, MLSMR starter and 10KST1 sets (AID 438;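 active = inhibition above 20% together with a positive visual image hit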;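 note: compound added about 3h40 before a 20 min TNFalpha stimulation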;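 for inhibition: signal is the nuclear over cytoplasmic p65 intensity ratio per well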). Particulars: HUVEC TNFa-induced p65 nuclear translocation; cell count: measured here: nuclei count (cytotoxicity indicator), at 2.08 µM; inhibition: at 2 µM, stronger effect = higher value, 0% TNFa-plus-vehicle, 100% no-TNFa wells.
A short description of test [2]: reduction of polyQ htt aggregates in cells – imaging, exon1htt(103Q)mCFP cells, high-content imaging, primary screen (AID 483;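 active = visual image review flags a hit and inhibition of aggregation exceeds 20%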;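 note: compound exposure lasted 3 days before fixation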;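 for nuclei count: percent of the per-plate median nuclei count of sample wells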). As to conditions: exon1htt(103Q)mCFP cell line, aggregate imaging, at 2 µM; inhibition of aggregation: stronger effect = higher value; nuclei count: measured here: cell count, toxicity.
Test [3] is described as follows: endothelial E-selectin expression blockers – imaging, HUVEC, immunofluorescence, MLSMR starter and 10KST1 sets, primary screen (AID 487;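 active = visually confirmed hit in the image check and inhibition above 20%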;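 for inhibition: signal is fraction of cell area covered by stained E-selectin grains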;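 for nuclei count: 100% = median nuclei count of all wells on the same plate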). Particulars: HUVEC TNFalpha-induced E-selectin immunofluorescence imaging, at 2 µM; inhibition: stronger effect = higher value; nuclei count: measured here: cell number, toxicity.
Test [4] deals with Voltage-gated potassium channel subunit beta-2 (Rattus norvegicus) (UniProt P62483). As to the kind of experiment: inhibitors of rat Kvbeta2 reductase activity – biochemical, NADPH fluorescence, primary screen (AID 622;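 active = fluorescence slope higher than the sample average by over 3 SD, cut at about -0.22 in these data, passing the limit was not always enough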;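 note: slope of raw intensity against log time taken from 70 to 1610 s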). As to conditions: recombinant KvBeta, 4-cyanobenzaldehyde reduction, at 10 µM, stronger effect = higher value.
Sequence of Voltage-gated potassium channel subunit beta-2 (Rattus norvegicus) (P62483 whole entry, looked up): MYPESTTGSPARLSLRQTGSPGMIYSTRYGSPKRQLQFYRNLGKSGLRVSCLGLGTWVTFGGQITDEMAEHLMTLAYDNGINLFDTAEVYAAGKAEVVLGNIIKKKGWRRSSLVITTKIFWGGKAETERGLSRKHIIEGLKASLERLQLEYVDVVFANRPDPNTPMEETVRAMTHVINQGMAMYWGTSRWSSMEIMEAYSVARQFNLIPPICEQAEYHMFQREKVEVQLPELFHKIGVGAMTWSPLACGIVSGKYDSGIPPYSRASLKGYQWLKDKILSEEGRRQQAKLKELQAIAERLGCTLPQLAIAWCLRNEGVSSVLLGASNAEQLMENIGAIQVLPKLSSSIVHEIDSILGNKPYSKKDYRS
The target is the same in test [5]. As to the kind of experiment: enhancers of rat Kvbeta2 NADPH turnover – biochemical, NADPH fluorescence, primary screen (AID 623;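 active = NADPH fluorescence slope more negative than the mean of all samples by about 3 SD, 99.7% confidence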;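 note: fluorescence intensity change per second fitted from 20 to 320 s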). As to conditions: Recombinant KvBeta, NADPH fluorescence decrease slope, 10 min; at 10 µM; stronger effect = lower value.
The target of test [6] is Muscarinic acetylcholine receptor M4 (Homo sapiens) (UniProt P08173). Kind of test: M4-linked GIRK flux change, two-sided – cell-based, HEK293 M4/GIRK, thallium flux, BTC-AM, M4 allosteric agonist project, primary screen (AID 625;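 active = fluorescence slope after compound addition differing from the mean of all tested samples at 99.7% confidence, mostly higher but some lower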;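 note: thallium influx through GIRK channels coupled to M4 in HEK293 cells with BTC-AM dye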). Particulars: at 10 µM, actives lie on both sides. The essentials: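 Material: M4/GIRK1/GIRK2 stable HEK293 cell line. Medium: pH 7.3 thallium assay buffer. Dosing: single compound concentration, 10 µM final. Schedule: 1 h dye loading, 2 min kinetic read. Measured by: kinetic fluorescence with BTC-AM dye. Read-out: post-addition slope, 15–24 s, of baseline-normalized fluorescence. Benchmarks: carbachol and DMSO controls.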
Sequence of Muscarinic acetylcholine receptor M4 (Homo sapiens) (P08173 whole entry, looked up): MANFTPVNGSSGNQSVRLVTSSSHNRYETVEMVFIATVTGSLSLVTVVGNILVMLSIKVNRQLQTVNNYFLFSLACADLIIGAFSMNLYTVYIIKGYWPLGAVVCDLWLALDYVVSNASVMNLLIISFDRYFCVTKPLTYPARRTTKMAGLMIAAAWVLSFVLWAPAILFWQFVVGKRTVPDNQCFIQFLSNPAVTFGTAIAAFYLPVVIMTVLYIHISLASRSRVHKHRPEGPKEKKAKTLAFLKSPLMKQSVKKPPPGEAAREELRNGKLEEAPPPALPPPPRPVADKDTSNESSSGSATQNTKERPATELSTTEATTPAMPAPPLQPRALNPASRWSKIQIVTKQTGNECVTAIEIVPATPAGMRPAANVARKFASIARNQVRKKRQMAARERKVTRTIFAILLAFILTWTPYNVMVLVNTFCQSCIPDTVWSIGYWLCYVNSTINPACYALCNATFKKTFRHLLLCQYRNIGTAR

The nature of test [7]: blockers of RIG-like receptor reporter activation – cell-based, Sendai virus stimulus, luciferase, 10K MLSCN set, TLR/RLR signaling modifier project, primary screen (AID 602276;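 active = inhibition at or above 50% at 10 µM; inactive = inhibition below 50%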;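 note: firefly luciferase from ISG56 promoter only with Renilla not read in this screen; 0% = Sendai virus plus DMSO and 100% = medium plus DMSO without virus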). As to conditions: HEK293 RL24 IRF3 luciferase reporter, at 10 µM, stronger effect = higher value.
A short description of test [8]: TLR3 IRF3 reporter activation blockers – cell-based, poly I:C stimulus, luciferase, 10K MLSCN set, primary screen (AID 602277). As to conditions: HEK293-TLR3 RL24 IRF3 luciferase reporter, at 10 µM, stronger effect = higher value.

Calls of active or inactive are those of the source.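 Rule for the calls, unless noted: active = inhibition of the reporter signal at or above 50%; inactive = inhibition below 50%.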

As for `CN(C)c1nc(N)nc(CSc2nnnn2-c2cccc3ccccc23)n1`, the cell count in test [1] is 627. Besides, the inhibition is -10.4% (inactive) in test [1], -69.3% (inactive) in test [3], 18.6% (inactive) in test [7] and 14.8% (inactive) in test [8]. The inhibition of aggregation in test [2] was 27.3% (inactive). The nuclei count in test [2] is 71.9%; in test [3] it was 103%. Further, the fluorescence slope was -0.463 (inactive) in test [4] and 0.00537 (inactive) in test [6]. For the same compound, the NADPH fluorescence slope in test [5] was -3.9e-05 (inactive).
Turning to `CCCC(C)C1C(C#N)=C(N)Oc2cc(C)oc(=O)c21` (centres undefined), the cell count in test [1] turned out to be 396. Further, the inhibition in test [1] is -15.6% (inactive); in test [3] it was -185% (inactive); in test [7], 18.1% (inactive); in test [8], 18.7% (inactive). Further, the inhibition of aggregation in test [2] was -2.4% (inactive). The nuclei count in test [2] turned out to be 68.3%; in test [3], 134%. Also, the fluorescence slope in test [4] is -0.455 (inactive); in test [6], 0.00507 (inactive). The NADPH fluorescence slope in test [5] is -9.5e-05 (inactive).
As for `O=c1c(F)cn(C2CCCO2)c(=O)n1Cc1c(F)cccc1Cl` (centres undefined), in test [1], the cell count worked out at 738. Moreover, the inhibition in test [1] is -7.1% (inactive); in test [3] it was -114% (inactive); in test [7], 5.15% (inactive); in test [8], 13.2% (inactive). Also, the inhibition of aggregation in test [2] was -9.4% (inactive). In addition, the nuclei count was determined as 103% in test [2] and 140% in test [3]. Moreover, the fluorescence slope in test [4] is -0.549 (inactive); in test [6], 0.00479 (inactive). Besides, in test [5], the NADPH fluorescence slope is -1.3e-05 (inactive).
For the compound `O=C(O)Cn1cc2c(n1)CCCC2`, in test [1], the cell count stood at 638. The inhibition in test [1] was 0.2% (inactive); in test [3], 13.9% (inactive); in test [7], 9.43% (inactive); in test [8], 8.73% (inactive). The inhibition of aggregation in test [2] was -7.3% (inactive). In addition, the results for the nuclei count in test [2] and in test [3] were 104% and 114%, respectively. Also, the fluorescence slope in test [4] is -0.395 (inactive); in test [6] it was 0.00644 (inactive). Besides, the NADPH fluorescence slope in test [5] was 6.4e-05 (inactive).
Take `O=C(Nc1ccc(N2CCCC2=O)cc1)c1cccc(F)c1`: the cell count in test [1] is 226. Moreover, the inhibition in test [1] was -5.9% (inactive); in test [3] it was -11.4% (inactive); in test [7], -49% (inactive); in test [8], -122% (inactive). For the same compound, the inhibition of aggregation in test [2] is 15.3% (inactive). The nuclei count stood at 90.3% in test [2] and 71.5% in test [3]. For the same compound, the fluorescence slope in test [4] was -0.461 (inactive); in test [6] it was 0.00447 (inactive). In addition, the NADPH fluorescence slope in test [5] is 2e-05 (inactive).
With `Cn1nc(-c2ccc(C(=O)N3CCN(c4ccccc4)CC3)cc2)c2ccccc2c1=O`, in test [1], the cell count is 769. For the same compound, the inhibition was -4% (inactive) in test [1], -13.7% (inactive) in test [3], -31.8% (inactive) in test [7] and -26.4% (inactive) in test [8]. Also, in test [2], the inhibition of aggregation is 10.9% (inactive). Further, the results for the nuclei count in test [2] and in test [3] were 90.3% and 110%, respectively. The figures for the fluorescence slope in test [4] and in test [6] were -0.552 (inactive) and 0.00744 (inactive), respectively. The NADPH fluorescence slope in test [5] is -4.4e-05 (inactive).
Turning to `CC(C)c1ccc(NC(=O)C2CC(=O)N(C(C)C)C2)cc1` (centres undefined), the cell count in test [1] worked out at 232. In addition, the inhibition in test [1] was -2.3% (inactive); in test [3] it was -44.3% (inactive); in test [7], 12.8% (inactive); in test [8], -37.1% (inactive). Besides, the inhibition of aggregation in test [2] is 21% (inactive). Further, the values for the nuclei count in test [2] and in test [3] were 81.7% and 108%, respectively. For the same compound, the results for the fluorescence slope in test [4] and in test [6] were -0.558 (inactive) and 0.0102 (inactive), respectively. Besides, in test [5], the NADPH fluorescence slope was -6.2e-05 (inactive).
Consider `O=C(NCCO)c1scc2c1OCCO2`, for which the cell count in test [1] worked out at 572. For the same compound, the inhibition in test [1] was -12.8% (inactive); in test [3], -15.2% (inactive); in test [7], 16.6% (inactive); in test [8] it was 19.5% (inactive). Further, in test [2], the inhibition of aggregation was 7.6% (inactive). Also, the values for the nuclei count in test [2] and in test [3] were 97.2% and 104%, respectively. Further, the fluorescence slope in test [4] is -0.327 (inactive); in test [6], 0.00603 (inactive). The NADPH fluorescence slope in test [5] is 6.5e-05 (inactive).
Regarding `CCOC(=O)c1c(NC(=O)CSc2nnc(-c3ccc(OC)cc3)o2)sc2c1CCC2`, in test [1], the cell count turned out to be 705. In addition, the inhibition in test [1] is -10.9% (inactive); in test [3] it was -10.2% (inactive); in test [7] it was 0.872% (inactive); in test [8], 5.8% (inactive). In test [2], the inhibition of aggregation was -10.3% (inactive). In addition, the nuclei count in test [2] came out at 113%; in test [3], 91.1%. Besides, the fluorescence slope in test [4] was -0.56 (inactive); in test [6] it was 0.0094 (inactive). Also, the NADPH fluorescence slope in test [5] is -9.6e-07 (inactive).
On to `O=C(Cn1c(=O)[nH]c2ccsc2c1=O)NC1CCCCCC1`, for which the cell count in test [1] worked out at 468. The inhibition in test [1] is -0.7% (inactive); in test [3], 13.2% (inactive); in test [7] it was 17.6% (inactive); in test [8] it was 9.21% (inactive). Further, the inhibition of aggregation in test [2] was 19.2% (inactive). For the same compound, the nuclei count was 104% in test [2] and 107% in test [3]. Moreover, the values for the fluorescence slope in test [4] and in test [6] were -0.26 (inactive) and 0.0062 (inactive), respectively. In addition, the NADPH fluorescence slope in test [5] is -3.5e-06 (inactive).
For `COc1cc(NS(=O)(=O)c2cccc3nsnc23)c(C(=O)O)cc1OC`, in test [1], the cell count was 296. In addition, the inhibition in test [1] was -6% (inactive); in test [3], 5.3% (inactive); in test [7], 14.8% (inactive); in test [8], 17.5% (inactive). Moreover, the inhibition of aggregation in test [2] is -7.8% (inactive). The nuclei count in test [2] was 95.9%; in test [3] it was 136%. Moreover, the fluorescence slope in test [4] is -0.575 (inactive); in test [6] it was 0.00636 (inactive). For the same compound, the NADPH fluorescence slope in test [5] is -4.3e-05 (inactive).
Consider `Cc1ccc(NS(=O)(=O)c2cn(C)cn2)cc1`, for which the cell count in test [1] amounted to 491. Also, the inhibition was -0.5% (inactive) in test [1], 3.6% (inactive) in test [3], 15.2% (inactive) in test [7] and 17.6% (inactive) in test [8]. The inhibition of aggregation in test [2] was 7.8% (inactive). The values for the nuclei count in test [2] and in test [3] were 89.1% and 107%, respectively. Besides, the fluorescence slope in test [4] is -0.44 (inactive); in test [6], 0.00531 (inactive). In addition, the NADPH fluorescence slope in test [5] was -0.000336 (inactive).
Turning to `COCCN1C(=O)C(=O)/C(=C(/O)c2cccc(S(=O)(=O)N(C)C)c2)C12C(=O)N(C)c1ccccc12` (centres undefined), in test [1], the cell count was determined as 584. In addition, the inhibition in test [1] is -22.3% (inactive); in test [3], -76.4% (inactive); in test [7] it was 8.34% (inactive); in test [8], 33.7% (inactive). The inhibition of aggregation in test [2] is 5.4% (inactive). Further, the nuclei count in test [2] was found to be 115%; in test [3], 107%. The fluorescence slope in test [4] is -0.483 (inactive); in test [6] it was 0.00617 (inactive). In addition, the NADPH fluorescence slope in test [5] is -5e-05 (inactive).
On to `Cc1ccc(-c2nnn(CC(=O)NC3CC4CCC3C4)n2)cc1` (centres undefined), for which the cell count in test [1] came out at 239. Moreover, the inhibition in test [1] is -5% (inactive); in test [3], 3.6% (inactive); in test [7], 7.26% (inactive); in test [8] it was -0.548% (inactive). In addition, the inhibition of aggregation in test [2] is 15.8% (inactive). For the same compound, the nuclei count in test [2] came to 77.6%; in test [3] it was 102%. Also, the fluorescence slope is -0.563 (inactive) in test [4] and 0.00799 (inactive) in test [6]. In addition, in test [5], the NADPH fluorescence slope was -4.4e-05 (inactive).
